Data taken from ChEMBL document CHEMBL1759851, “Facile synthesis and stereochemical investigation of Mannich base derivatives: evaluation of antioxidant property and antituberculostic potency” (2011).

Columns and labels:
Assay type in all cases: functional
[1] = test system: Mycobacterium tuberculosis; test: Antituberculosis activity against Mycobacterium tuberculosis H37Rv
Method in brief: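 Zone-of-inhibition assay against M. tuberculosis H37Rv. Zone diameters were scored on an activity index: 0–5 mm, 6–10 mm (+), 11–15 mm (++), 16–20 mm (+++), and a top band (++++) for larger zones.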

[2] = test system: Radical scavenging activity; test: Antioxidant activity assessed as DPPH radical scavenging activity at 100 ug/mL after 30 mins
Method in brief: (§1)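 Oxime ethers tested by DPPH radical scavenging (Blois method, slightly modified). Sample and DPPH solution mixed gently and left at room temperature for 30 min. Optical density read at 530 nm on a microplate reader. Scavenging reported as % inhibition at each test concentration.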

[3] = test system: Radical scavenging activity; test: Antioxidant activity assessed as DPPH radical scavenging activity at 200 ug/mL after 30 mins; method in brief: as §1
[4] = test system: Radical scavenging activity; test: Antioxidant activity assessed as DPPH radical scavenging activity at 400 ug/mL after 30 mins; method in brief: as §1
[5] = test system: Radical scavenging activity; test: Antioxidant activity assessed as DPPH radical scavenging activity at 800 ug/mL after 30 mins; method in brief: as §1
[6] = test system: Radical scavenging activity; test: Antioxidant activity assessed as DPPH radical scavenging activity at 10 ug/mL after 30 mins; method in brief: as §1

CO/N=C1\[C@H]2CCC[C@@H]1[C@H](c1ccc(Cl)cc1)N[C@@H]2c1ccc(Cl)cc1
inhibition zone (IZ) [1]: 11 mm
inhibition [2]: 6.58%

NNC(=O)c1ccncc1 [ISONIAZID]
inhibition zone (IZ) [1]: <=21 mm

CO/N=C1\[C@H]2CCC[C@@H]1[C@H](c1ccc(C)cc1)N(C)[C@@H]2c1ccc(C)cc1
inhibition zone (IZ) [1]: 6 mm
inhibition [2]: 19.8%
inhibition [3]: 22%

CO/N=C1\[C@H]2CCC[C@@H]1[C@H](c1ccc(SC)cc1)N[C@@H]2c1ccc(SC)cc1
inhibition zone (IZ) [1]: 11 mm
inhibition [2]: 17.6%
inhibition [3]: 22.5%

CO/N=C1\[C@H]2CCC[C@@H]1[C@H](c1ccccc1)N[C@@H]2c1ccccc1
inhibition zone (IZ) [1]: 0 mm
inhibition [2]: 10.5%
inhibition [3]: 18.7%
inhibition [4]: 24.4%

CO/N=C1\[C@H]2CCC[C@@H]1[C@H](c1ccc(OCc3ccccc3)cc1)N[C@@H]2c1ccc(OCc2ccccc2)cc1
inhibition zone (IZ) [1]: <=21 mm
inhibition [2]: 27.9%
inhibition [3]: 47.8%

CO/N=C1\[C@H]2CCC[C@@H]1[C@H](c1ccc(C)cc1)N[C@@H]2c1ccc(C)cc1
inhibition zone (IZ) [1]: 0 mm
inhibition [2]: 14.5%

CO/N=C1\[C@H]2CCC[C@@H]1[C@H](c1ccccc1C)N[C@@H]2c1ccccc1C
inhibition zone (IZ) [1]: 0 mm
inhibition [2]: 9.5%

CO/N=C1\[C@H]2CCC[C@@H]1[C@H](c1cccc(F)c1)N[C@@H]2c1cccc(F)c1
inhibition zone (IZ) [1]: 6 mm
inhibition [2]: 0.97%

CO/N=C1\[C@H]2CCC[C@@H]1[C@H](c1ccccc1Cl)N(C)[C@@H]2c1ccccc1Cl
inhibition zone (IZ) [1]: 11 mm
inhibition [2]: 11.4%

CCCOc1ccc([C@H]2N[C@@H](c3ccc(OCCC)cc3)[C@H]3CCC[C@@H]2/C3=N\OC)cc1
inhibition zone (IZ) [1]: 6 mm
inhibition [2]: 23.9%
inhibition [3]: 38.5%

CO/N=C1\[C@H]2CCC[C@@H]1[C@H](c1cccc(Br)c1)N[C@@H]2c1cccc(Br)c1
inhibition [2]: 4.35%

CO/N=C1\[C@H]2CCC[C@@H]1[C@H](c1ccccc1F)N[C@@H]2c1ccccc1F
inhibition zone (IZ) [1]: 11 mm
inhibition [2]: 2.33%

CCOc1ccccc1[C@H]1N[C@@H](c2ccccc2OCC)[C@H]2CCC[C@@H]1/C2=N\OC
inhibition zone (IZ) [1]: 6 mm
inhibition [2]: 10.2%

CO/N=C1\[C@H]2CCC[C@@H]1[C@H](c1ccc(F)cc1)N(C)[C@@H]2c1ccc(F)cc1
inhibition zone (IZ) [1]: <=21 mm
inhibition [2]: 2.4%

CO/N=C1\[C@H]2CCC[C@@H]1[C@H](c1ccc(OC)cc1)N(C)[C@@H]2c1ccc(OC)cc1
inhibition zone (IZ) [1]: 6 mm
inhibition [2]: 20.9%
inhibition [3]: 41.9%
inhibition [4]: 58.8%

CO/N=C1\[C@H]2CCC[C@@H]1[C@H](c1ccc(OC(C)=O)c(OC)c1)N[C@@H]2c1ccc(OC(C)=O)c(OC)c1
inhibition [2]: 32.4%
inhibition [3]: 52.9%
inhibition [4]: 78.3%
inhibition [5]: 88.8%

CO/N=C1\[C@H]2CCC[C@@H]1[C@H](c1ccccc1Br)N[C@@H]2c1ccccc1Br
inhibition [2]: 5.28%

C=CCOc1ccc([C@H]2N[C@@H](c3ccc(OCC=C)cc3)[C@H]3CCC[C@@H]2/C3=N\OC)cc1
inhibition zone (IZ) [1]: <=21 mm
inhibition [2]: 21.7%
inhibition [3]: 25.8%
inhibition [4]: 31.8%

CO/N=C1\[C@H]2CCC[C@@H]1[C@H](c1ccccc1C)N(C)[C@@H]2c1ccccc1C
inhibition zone (IZ) [1]: 6 mm
inhibition [2]: 15.3%

CCOc1ccc([C@H]2N[C@@H](c3ccc(OCC)cc3)[C@H]3CCC[C@@H]2/C3=N\OC)cc1
inhibition zone (IZ) [1]: 6 mm
inhibition [2]: 23.2%
inhibition [3]: 30.8%

CO/N=C1\[C@H]2CCC[C@@H]1[C@H](c1ccccc1OC)N(C)[C@@H]2c1ccccc1OC
inhibition [2]: 15.4%
inhibition [3]: 24.9%
inhibition [4]: 40.2%

CO/N=C1\[C@H]2CCC[C@@H]1[C@H](c1ccc(Br)cc1)N[C@@H]2c1ccc(Br)cc1
inhibition zone (IZ) [1]: 0 mm
inhibition [2]: 5.72%

O=C1O[C@H]([C@@H](O)CO)C(O)=C1O
inhibition [6]: 98.5%

CO/N=C1\[C@H]2CCC[C@@H]1[C@H](c1ccc(C(C)C)cc1)N[C@@H]2c1ccc(C(C)C)cc1
inhibition zone (IZ) [1]: 6 mm
inhibition [2]: 15.3%

CO/N=C1\[C@H]2CCC[C@@H]1[C@H](c1ccccc1)N(C)[C@@H]2c1ccccc1
inhibition [2]: 10.7%
inhibition [3]: 13.8%

CCCCOc1ccc([C@H]2N[C@@H](c3ccc(OCCCC)cc3)[C@H]3CCC[C@@H]2/C3=N\OC)cc1
inhibition zone (IZ) [1]: 6 mm
inhibition [2]: 27.8%
inhibition [3]: 43.9%

CO/N=C1\[C@H]2CCC[C@@H]1[C@H](c1ccc(Br)cc1)N(C)[C@@H]2c1ccc(Br)cc1
inhibition zone (IZ) [1]: 0 mm
inhibition [2]: 12.1%

CO/N=C1\[C@H]2CCC[C@@H]1[C@H](c1ccc(F)cc1)N[C@@H]2c1ccc(F)cc1
inhibition zone (IZ) [1]: 16 mm
inhibition [2]: 3.6%

CO/N=C1\[C@H]2CCC[C@@H]1[C@H](c1cccc(OC)c1)N[C@@H]2c1cccc(OC)c1
inhibition [2]: 13.5%

CO/N=C1\[C@H]2CCC[C@@H]1[C@H](c1cccc(OC)c1)N(C)[C@@H]2c1cccc(OC)c1
inhibition [2]: 10.7%
inhibition [3]: 13.8%
inhibition [4]: 26.8%

CO/N=C1\[C@H]2CCC[C@@H]1[C@H](c1cccc(Cl)c1)N[C@@H]2c1cccc(Cl)c1
inhibition zone (IZ) [1]: 0 mm
inhibition [2]: 4.77%

CO/N=C1\[C@H]2CCC[C@@H]1[C@H](c1ccccc1OC)N[C@@H]2c1ccccc1OC
inhibition zone (IZ) [1]: 6 mm
inhibition [2]: 16%
inhibition [3]: 20.7%

CO/N=C1\[C@H]2CCC[C@@H]1[C@H](c1ccccc1Cl)N[C@@H]2c1ccccc1Cl
inhibition zone (IZ) [1]: 6 mm
inhibition [2]: 6.47%

CO/N=C1\[C@H]2CCC[C@@H]1[C@H](c1ccc(Cl)cc1)N(C)[C@@H]2c1ccc(Cl)cc1
inhibition zone (IZ) [1]: 11 mm
inhibition [2]: 11.9%

CO/N=C1\[C@H]2CCC[C@@H]1[C@H](c1ccc(OC)cc1)N[C@@H]2c1ccc(OC)cc1
inhibition zone (IZ) [1]: 6 mm
inhibition [2]: 13.9%

CCc1ccc([C@H]2N[C@@H](c3ccc(CC)cc3)[C@H]3CCC[C@@H]2/C3=N\OC)cc1
inhibition zone (IZ) [1]: 0 mm
inhibition [2]: 11.9%
